# Results as given in ChEMBL document CHEMBL1159387, “Absolute stereostructures of new arborinane-type triterpenoids and inhibitors of nitric oxide production from Rubia yunnanensis” (J Nat Prod, 2003).
# Tests used:
# Macrophage [1] = assay: Inhibition of nitric oxide production in lipopolysaccharide-activated ddY mouse macrophages at 1 uM relative to control; format: functional
# Procedure, shortened: (§1)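 Peritoneal macrophages from male ddY mice given 4% thioglycolate i.p. 4 days earlier, plated at 5 × 10^5 cells/well in RPMI 1640 with 5% FCS, 1 h at 37 °C; adherent cells (>95% macrophages) then cultured 20 h with 10 µg/mL LPS plus compound (1-100 µM, DMSO final 0.5%). Nitrite in medium measured by Griess reagent; % inhibition versus LPS-only control, IC50 read graphically, N = 4.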
# Macrophage [2] = assay: Inhibition of nitric oxide production in lipopolysaccharide-activated ddY mouse macrophages at 10 uM relative to control; format: functional; procedure, shortened: as §1
# Macrophage [3] = assay: Inhibition of nitric oxide production in lipopolysaccharide-activated ddY mouse macrophages at 30 uM relative to control; format: functional; procedure, shortened: as §1
# Macrophage [4] = assay: Inhibition of nitric oxide production in lipopolysaccharide-activated ddY mouse macrophages at 3 uM relative to control; format: functional; procedure, shortened: as §1
# Macrophage [5] = assay: Inhibition of nitric oxide production in lipopolysaccharide-activated ddY mouse macrophages at 100 uM relative to control; format: functional; procedure, shortened: as §1
# [6] = Toxicity in lipopolysaccharide-activated ddY mouse macrophages at 100 uM by MTT method; format: cell-based; details: macrophage
# Procedure, shortened: (§2)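 Peritoneal exudate cells from male ddY mice given 4% thioglycolate i.p. 4 days earlier, plated at 5 × 10^5 cells/well in RPMI 1640 with 5% FCS, 1 h at 37 °C. Non-adherent cells washed off. Adherent macrophages exposed to 10 µg/mL LPS plus compound (DMSO, final 0.5%) for 20 h. MTT added for 4 h, formazan dissolved in 2-propanol/0.04 M HCl, read at 570 nm (ref 655 nm). N=4.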
# [7] = Toxicity in lipopolysaccharide-activated ddY mouse macrophages by MTT method; format: cell-based; details: macrophage
# Procedure, shortened: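 Thioglycolate-elicited ddY mouse peritoneal macrophages were treated for 20 h with 10 µg/mL LPS plus compound (1-100 µM, 0.5% DMSO final). MTT (5 mg/mL in PBS) was then added for 4 h, and formazan was dissolved in 2-propanol with 0.04 M HCl. Absorbance was read at 570 nm (reference 655 nm), N = 4.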
# [8] = Toxicity in lipopolysaccharide-activated ddY mouse macrophages at 30 uM by MTT method; format: cell-based; details: macrophage; procedure, shortened: as §2
# [9] = Inhibition of NOS; procedure, shortened: as §1
IC50 [9] [µM],SMILES,inhibition at 1 µM (Macrophage [1]) [%],inhibition at 10 µM (Macrophage [2]) [%],inhibition at 30 µM (Macrophage [3]) [%],inhibition at 3 µM (Macrophage [4]) [%],inhibition at 100 µM (Macrophage [5]) [%],Activity [6],Activity [7],Activity [8]
,Cc1c(O)cc2c(c1O)C(=O)c1ccc(O)cc1C2=O,4.9,37.5,99.5,7.9,99.6,Toxic,,
,CC(=O)OC[C@@]12CC[C@@]3(C)[C@H]4C(=CC[C@]3(C)[C@H]1[C@H](OC(C)=O)C[C@H]2C(C)C)[C@@]1(C)CC[C@H](OC(C)=O)C(C)(C)[C@@H]1C[C@@H]4OC(C)=O,5.3,-1.2,0,10.6,6.6,,,
,CC(=O)OC[C@@]12CC[C@@]3(C)[C@H]4C(=CC[C@]3(C)[C@H]1[C@H](O)C[C@H]2C(C)C)[C@@]1(C)C[C@@H](O)C(=O)C(C)(C)[C@@H]1C[C@@H]4O,-1.1,0,-5.8,-1.5,15.4,,,
,CC(=O)OC[C@@]12CC[C@@]3(C)[C@H]4C(=CC[C@]3(C)[C@H]1[C@H](O)C[C@H]2C(C)C)[C@@]1(C)CC[C@H](O)C(C)(C)[C@@H]1C[C@@H]4O,5.2,4.7,-7.4,11.1,25.5,Toxic,,
,CC(C)[C@@H]1C[C@@H](O)[C@H]2[C@@]1(CO)CC[C@@]1(C)[C@H]3C(=CC[C@]21C)[C@@]1(C)C[C@@H](O)C(=O)C(C)(C)[C@@H]1C[C@@H]3O,-9.6,2.1,1.8,-10.3,40.3,,,
,CC(=O)OC[C@@]12CC[C@@]3(C)[C@H]4C(=CC[C@]3(C)[C@H]1[C@H](O)C[C@H]2C(C)C)[C@@]1(C)C[C@@H](O)[C@H](O)C(C)(C)[C@@H]1C[C@@H]4O,17,4.3,-11.1,5.3,76.5,,Non-toxic,
,CC(=O)OC[C@@]12CC[C@@]3(C)[C@H]4C(=CC[C@]3(C)[C@H]1[C@H](OC(C)=O)C[C@H]2C(C)C)[C@@]1(C)C[C@@H](OC(C)=O)[C@H](OC(C)=O)C(C)(C)[C@@H]1C[C@@H]4OC(C)=O,7.7,18.7,25.5,9.5,28.4,,,
,COc1cc(O)cc(OC)c1C(=O)O,9.5,7.5,7.2,9.3,28,,,
,CC(=O)OC[C@@]12CC[C@@]3(C)[C@H]4C(=CC[C@]3(C)[C@H]1[C@H](O)C[C@H]2C(C)C)[C@@]1(C)C[C@@H](OC(C)=O)[C@H](O)C(C)(C)[C@@H]1C[C@@H]4O,20.2,-12,-7.9,21.3,77.1,,Non-toxic,
,CC(=O)OC[C@@]12CC[C@@]3(C)[C@H]4C(=CC[C@]3(C)[C@H]1[C@H](OC(C)=O)C[C@H]2C(C)C)[C@@]1(C)C[C@@H](OC(C)=O)C(=O)C(C)(C)[C@@H]1C[C@@H]4OC(C)=O,1.7,12.5,18.7,7.3,23,,,
,COc1cc(C[C@@H](CO)[C@H](CO)Cc2ccc(O)c(OC)c2)ccc1O [(+)-SECOISOLARICIRESINOL],5.9,6.5,0.9,-7.3,-12.5,,,
,COc1cc([C@H]2c3cc(O)c(OC)cc3C[C@@H](CO)[C@@H]2CO)ccc1O [ISOLARICIRESINOL],-0.2,0.6,5.1,-0.6,7.5,,,
,COc1cc(C[C@H]2CO[C@H](c3ccc(O)c(OC)c3)[C@H]2CO)ccc1O [LARICIRESINOL],4,5.5,-8.2,3,11.9,,,
,CC(=O)O[C@@H]1C[C@]2(C)C3=CC[C@]4(C)[C@H]5[C@@H]6C[C@@H](C(C)C)[C@@]5(CC[C@@]4(C)[C@@H]3[C@@H](O)C[C@H]2C(C)(C)[C@H]1O[C@@H]1O[C@H](CO)[C@@H](O)[C@H](O)[C@H]1O)CO6 [RUBIANOSIDE I],5.1,-8,1.5,-0.3,-3.2,,,
,CC(C)[C@@H]1C[C@@H](O)[C@H]2[C@@]1(CO)CC[C@@]1(C)[C@H]3C(=CC[C@]21C)[C@@]1(C)CC[C@H](O)C(C)(C)[C@@H]1C[C@@H]3O [RUBIARBONOL A],6.3,-4.2,2.9,4.2,86.3,Toxic,,Toxic
,CC(C)[C@@H]1C[C@@H](O)[C@H]2[C@@]1(CO)CC[C@@]1(C)[C@H]3C(=CC[C@]21C)[C@@]1(C)C[C@@H](O)[C@H](O)C(C)(C)[C@@H]1C[C@@H]3O [RUBIARBONOL F],9.6,15.4,22,7.9,60.4,Toxic,,
,CC(C)[C@@H]1C[C@@H](O)[C@H]2[C@@]1(CO)CC[C@@]1(C)[C@H]3C(=CC[C@]21C)[C@@]1(C)CCC(=O)C(C)(C)[C@@H]1C[C@@H]3O [RUBIARBONONE B],4.3,-13.7,16.9,-9.7,19.7,,,
,CC(=O)OC[C@@]12CC[C@@]3(C)[C@H]4C(=CC[C@]3(C)[C@H]1[C@H](O)C[C@H]2C(C)C)[C@@]1(C)CCC(=O)C(C)(C)[C@@H]1C[C@@H]4O [RUBIARBONONE C],-2.1,-2.3,8,3.7,90.3,Toxic,,
57,CNC(=N)NCCC[C@H](N)C(=O)O [TILARGININE],5.9,15,34.1,10.3,63.1,,,
,COc1cc(C(=O)O)ccc1O [VANILLIC ACID],5.9,8.2,-3.6,16.2,5.9,,,
